ChEMBL document CHEMBL1137816, “New polyhydroxylated pyrrolidine, piperidine, and pyrrolizidine alkaloids from Scilla sibirica” (J Nat Prod, 2002)
Calls of active or inactive are those of the source. The rule behind the calls is not given here.

What follows are molecules tested against T1, Tissue alpha-L-fucosidase (Bos taurus) (UniProt Q2KIM0) (assay: Inhibition of bovine epididymis alpha-L-fucosidase assessed as p-nitrophenol release at 1000 uM after 30 mins by spectrophotometry).
T1 sequence (whole entry): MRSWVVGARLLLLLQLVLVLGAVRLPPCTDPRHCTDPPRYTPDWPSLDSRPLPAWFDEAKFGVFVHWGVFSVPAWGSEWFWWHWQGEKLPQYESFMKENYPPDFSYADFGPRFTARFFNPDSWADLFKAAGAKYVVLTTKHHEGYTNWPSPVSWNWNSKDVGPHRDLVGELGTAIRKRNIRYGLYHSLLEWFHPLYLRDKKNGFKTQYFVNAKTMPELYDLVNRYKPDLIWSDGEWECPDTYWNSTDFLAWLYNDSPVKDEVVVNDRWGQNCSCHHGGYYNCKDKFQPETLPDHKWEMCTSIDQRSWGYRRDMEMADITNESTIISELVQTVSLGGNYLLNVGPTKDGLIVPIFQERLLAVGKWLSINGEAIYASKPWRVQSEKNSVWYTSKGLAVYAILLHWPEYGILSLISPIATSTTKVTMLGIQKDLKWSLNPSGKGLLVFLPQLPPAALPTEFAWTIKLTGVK
In short: (§1)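 p-Nitrophenyl glycoside substrates: Penicillium decumbens α-L-rhamnosidase at pH 4.5, bovine epididymis α-L-fucosidase at pH 5.5, bovine liver β-galactosidase at pH 6.8. β-Mannosidase came from rat epididymal fluid purified from epididymis, with p-nitrophenyl-β-D-mannoside at pH 5.2. Enzyme, substrate and inhibitor were incubated 30 min at 37 °C. The reaction was stopped with 400 mM Na2CO3, and p-nitrophenol was read at 400 nm.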

| Compound | Activity |
| --- | --- |
| C[C@@H]1C[C@H](O)[C@@H]2[C@H](O)[C@@H](O)[C@@H](CO)N21 (relative stereo) | inactive |
| C[C@H]1CC[C@@H]2[C@H](O)[C@H](O)[C@@H](CO)N21 (relative stereo) | inactive |
| C[C@H]1CC[C@@H]2[C@H](O)[C@H](O)[C@H](CO)N21 (relative stereo) | inactive |

The molecules below were run against T2, Beta-galactosidase (Bos taurus) (UniProt Q58D55) (assay: Inhibition of bovine liver beta-galactosidase assessed as p-nitrophenol release at 1000 uM after 30 mins by spectrophotometry).
T2 sequence (whole entry): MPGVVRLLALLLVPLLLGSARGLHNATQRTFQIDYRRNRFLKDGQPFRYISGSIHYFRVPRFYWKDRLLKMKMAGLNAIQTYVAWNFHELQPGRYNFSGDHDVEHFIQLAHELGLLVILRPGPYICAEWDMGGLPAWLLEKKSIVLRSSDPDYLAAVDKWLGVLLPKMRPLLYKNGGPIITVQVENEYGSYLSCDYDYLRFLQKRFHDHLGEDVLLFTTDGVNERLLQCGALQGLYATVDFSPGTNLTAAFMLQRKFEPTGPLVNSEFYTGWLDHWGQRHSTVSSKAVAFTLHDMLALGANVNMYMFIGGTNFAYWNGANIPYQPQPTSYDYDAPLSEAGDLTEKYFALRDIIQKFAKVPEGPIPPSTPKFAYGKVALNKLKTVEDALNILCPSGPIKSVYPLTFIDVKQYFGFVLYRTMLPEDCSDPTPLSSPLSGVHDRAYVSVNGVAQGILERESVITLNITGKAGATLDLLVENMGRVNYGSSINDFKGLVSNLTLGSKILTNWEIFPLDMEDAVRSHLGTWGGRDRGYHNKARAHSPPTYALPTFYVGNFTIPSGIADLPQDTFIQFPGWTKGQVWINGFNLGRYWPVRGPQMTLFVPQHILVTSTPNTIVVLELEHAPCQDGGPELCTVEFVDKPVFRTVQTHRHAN
In short: as §1

| Compound | Activity |
| --- | --- |
| C[C@@H]1C[C@H](O)[C@@H]2[C@H](O)[C@@H](O)[C@@H](CO)N21 (relative stereo) | inactive |
| C[C@H]1CC[C@@H]2[C@H](O)[C@H](O)[C@@H](CO)N21 (relative stereo) | inactive |
| C[C@H]1CC[C@@H]2[C@H](O)[C@H](O)[C@H](CO)N21 (relative stereo) | inactive |

What follows are molecules tested against Lysosomal alpha-glucosidase (Rattus norvegicus) (UniProt Q6P7A9) (assay: Inhibition of rat intestinal maltase assessed as D-glucose release at 1000 uM after 30 mins by Glucose B-test).
In short: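 Brush border membranes from rat small intestine served as the enzyme source, with maltose substrate at pH 5.8. Incubation with inhibitor was 30 min at 37 °C. Released D-glucose was measured colorimetrically by Glucose B-test.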

Sequence of Lysosomal alpha-glucosidase (Rattus norvegicus) (Q6P7A9 whole entry): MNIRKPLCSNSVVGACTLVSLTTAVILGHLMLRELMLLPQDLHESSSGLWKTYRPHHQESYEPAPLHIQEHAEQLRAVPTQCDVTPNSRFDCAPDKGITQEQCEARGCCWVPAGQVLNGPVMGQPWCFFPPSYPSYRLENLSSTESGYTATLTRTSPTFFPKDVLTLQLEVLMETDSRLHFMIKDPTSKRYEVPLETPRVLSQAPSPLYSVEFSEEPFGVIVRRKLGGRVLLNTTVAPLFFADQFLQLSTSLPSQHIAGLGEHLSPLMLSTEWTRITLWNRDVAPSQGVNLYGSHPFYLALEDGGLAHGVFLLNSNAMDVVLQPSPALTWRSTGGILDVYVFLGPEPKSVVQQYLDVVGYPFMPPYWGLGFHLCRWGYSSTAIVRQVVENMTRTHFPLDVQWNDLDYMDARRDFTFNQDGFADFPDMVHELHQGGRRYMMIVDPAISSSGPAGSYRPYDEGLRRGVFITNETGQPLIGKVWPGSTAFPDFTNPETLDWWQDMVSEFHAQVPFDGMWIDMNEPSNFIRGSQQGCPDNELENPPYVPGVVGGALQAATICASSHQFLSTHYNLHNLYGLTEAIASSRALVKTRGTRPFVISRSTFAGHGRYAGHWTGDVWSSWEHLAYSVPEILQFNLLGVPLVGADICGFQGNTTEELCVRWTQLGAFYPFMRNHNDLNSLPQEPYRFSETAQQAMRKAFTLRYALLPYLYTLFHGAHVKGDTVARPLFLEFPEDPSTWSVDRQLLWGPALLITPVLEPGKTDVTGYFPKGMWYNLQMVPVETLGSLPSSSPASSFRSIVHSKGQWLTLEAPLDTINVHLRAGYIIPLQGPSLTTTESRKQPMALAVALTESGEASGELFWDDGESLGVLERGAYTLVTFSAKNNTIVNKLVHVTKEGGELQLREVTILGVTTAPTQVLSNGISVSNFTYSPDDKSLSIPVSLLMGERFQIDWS

| Compound | Activity |
| --- | --- |
| C[C@@H]1C[C@H](O)[C@@H]2[C@H](O)[C@@H](O)[C@@H](CO)N21 (relative stereo) | inactive |
| C[C@H]1CC[C@@H]2[C@H](O)[C@H](O)[C@@H](CO)N21 (relative stereo) | inactive |
| C[C@H]1CC[C@@H]2[C@H](O)[C@H](O)[C@H](CO)N21 (relative stereo) | inactive |

Each molecule was assayed against Oligo-1,6-glucosidase IMA1 (Saccharomyces cerevisiae S288c) (UniProt P53051) (assay: Inhibition of yeast alpha-glucosidase assessed as D-glucose release at 1000 uM after 30 mins by Glucose B-test).
Sequence of Oligo-1,6-glucosidase IMA1 (Saccharomyces cerevisiae S288c) (P53051 whole entry): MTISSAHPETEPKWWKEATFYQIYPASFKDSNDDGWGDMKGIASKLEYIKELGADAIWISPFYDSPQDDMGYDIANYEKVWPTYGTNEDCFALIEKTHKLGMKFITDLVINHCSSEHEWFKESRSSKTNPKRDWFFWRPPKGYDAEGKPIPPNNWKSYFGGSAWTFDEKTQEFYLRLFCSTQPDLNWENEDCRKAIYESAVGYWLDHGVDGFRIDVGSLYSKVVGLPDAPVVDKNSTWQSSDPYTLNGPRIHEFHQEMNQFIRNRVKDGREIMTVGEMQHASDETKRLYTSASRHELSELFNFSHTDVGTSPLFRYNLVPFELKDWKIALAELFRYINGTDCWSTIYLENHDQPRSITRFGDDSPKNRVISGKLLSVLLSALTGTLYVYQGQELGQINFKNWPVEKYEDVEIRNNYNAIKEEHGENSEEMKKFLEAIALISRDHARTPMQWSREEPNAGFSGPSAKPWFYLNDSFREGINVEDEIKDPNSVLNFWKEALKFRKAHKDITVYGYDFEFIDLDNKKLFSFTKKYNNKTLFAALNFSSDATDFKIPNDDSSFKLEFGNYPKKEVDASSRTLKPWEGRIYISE

| Compound | Activity |
| --- | --- |
| C[C@@H]1C[C@H](O)[C@@H]2[C@H](O)[C@@H](O)[C@@H](CO)N21 (relative stereo) | inactive |
| C[C@H]1CC[C@@H]2[C@H](O)[C@H](O)[C@@H](CO)N21 (relative stereo) | inactive |
| C[C@H]1CC[C@@H]2[C@H](O)[C@H](O)[C@H](CO)N21 (relative stereo) | inactive |

These molecules were tested against Lysosomal alpha-glucosidase (Rattus norvegicus) (UniProt Q6P7A9) (assay: Inhibition of rat liver lysosome alpha-glucosidase assessed as D-glucose release at 1000 uM after 30 mins by Glucose B-test).

| Compound | Activity |
| --- | --- |
| C[C@@H]1C[C@H](O)[C@@H]2[C@H](O)[C@@H](O)[C@@H](CO)N21 (relative stereo) | inactive |
| C[C@H]1CC[C@@H]2[C@H](O)[C@H](O)[C@@H](CO)N21 (relative stereo) | inactive |
| C[C@H]1CC[C@@H]2[C@H](O)[C@H](O)[C@H](CO)N21 (relative stereo) | inactive |

These molecules were tested on Oryza sativa (assay: Inhibition of rice alpha-glucosidase assessed as D-glucose release at 1000 uM after 10 mins by Glucose B-test).
In short: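 Rice α-glucosidase was assayed with maltose as substrate at the enzyme's optimum pH. Incubation with inhibitor was 10 min at 37 °C. Released D-glucose was determined colorimetrically by Glucose B-test.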

| Compound | Activity |
| --- | --- |
| C[C@@H]1C[C@H](O)[C@@H]2[C@H](O)[C@@H](O)[C@@H](CO)N21 (relative stereo) | inactive |
| C[C@H]1CC[C@@H]2[C@H](O)[C@H](O)[C@@H](CO)N21 (relative stereo) | inactive |
| C[C@H]1CC[C@@H]2[C@H](O)[C@H](O)[C@H](CO)N21 (relative stereo) | inactive |

These molecules were tested against T3, Beta-mannosidase (Rattus norvegicus) (UniProt Q4FZV0) (assay: Inhibition of rat epididymis beta-mannosidase assessed as p-nitrophenol release at 1000 uM after 30 mins by spectrophotometry).
T3 sequence (whole entry): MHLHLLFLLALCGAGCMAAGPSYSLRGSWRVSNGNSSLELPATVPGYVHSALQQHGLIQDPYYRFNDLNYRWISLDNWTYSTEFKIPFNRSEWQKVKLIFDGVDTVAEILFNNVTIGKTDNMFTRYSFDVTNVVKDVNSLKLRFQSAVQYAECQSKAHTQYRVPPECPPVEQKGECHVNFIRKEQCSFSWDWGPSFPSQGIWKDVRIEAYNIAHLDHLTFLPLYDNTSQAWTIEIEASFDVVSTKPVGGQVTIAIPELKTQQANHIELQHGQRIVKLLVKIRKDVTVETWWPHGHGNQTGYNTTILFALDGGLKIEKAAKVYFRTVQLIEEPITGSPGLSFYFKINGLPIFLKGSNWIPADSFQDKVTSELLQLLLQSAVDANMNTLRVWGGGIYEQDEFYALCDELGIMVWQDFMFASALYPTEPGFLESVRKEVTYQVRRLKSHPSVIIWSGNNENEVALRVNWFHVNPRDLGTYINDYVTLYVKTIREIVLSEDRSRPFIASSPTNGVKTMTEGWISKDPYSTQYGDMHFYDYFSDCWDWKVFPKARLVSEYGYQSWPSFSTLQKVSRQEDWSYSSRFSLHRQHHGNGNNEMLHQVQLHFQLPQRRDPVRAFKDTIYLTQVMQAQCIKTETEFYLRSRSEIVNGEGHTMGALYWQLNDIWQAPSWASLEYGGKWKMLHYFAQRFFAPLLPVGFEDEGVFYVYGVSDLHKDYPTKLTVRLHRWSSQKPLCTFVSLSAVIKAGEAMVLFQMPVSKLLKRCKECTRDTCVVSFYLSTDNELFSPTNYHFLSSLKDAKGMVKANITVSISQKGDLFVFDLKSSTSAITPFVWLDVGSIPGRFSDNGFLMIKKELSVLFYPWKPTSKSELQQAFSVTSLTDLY
In short: as §1

| Compound | Activity |
| --- | --- |
| C[C@H]1CC[C@@H]2[C@H](O)[C@H](O)[C@H](CO)N21 (relative stereo) | inactive |

Each molecule was assayed on Penicillium decumbens (assay: Inhibition of Penicillium decumbens alpha-L-rhamnosidase assessed as p-nitrophenol release at 1000 uM by spectrophotometry).
In short: as §1

| Compound | Activity |
| --- | --- |
| C[C@@H]1C[C@H](O)[C@@H]2[C@H](O)[C@@H](O)[C@@H](CO)N21 (relative stereo) | inactive |
| C[C@H]1CC[C@@H]2[C@H](O)[C@H](O)[C@@H](CO)N21 (relative stereo) | inactive |
| C[C@H]1CC[C@@H]2[C@H](O)[C@H](O)[C@H](CO)N21 (relative stereo) | inactive |
